Calls of active or inactive are those of the source. The calls are words filed in the database; no cut-off is given here.
Experiments:
[1] = Inhibition of Mycobacterium tuberculosis fatty acid synthase 1 expressed in Mycobacterium smegmatis mc2 2700 assessed as NADPH oxidation using variable concentration of NADPH by spectrophotometry
[2] = test system: Mycobacterium tuberculosis; assay: Inhibition of Mycobacterium tuberculosis fatty acid synthase 1 expressed in Mycobacterium smegmatis mc2 2700 assessed as [2-14C]]malonyl-CoA incorporation into fatty acid at 3000 uM
[3] = test system: Mycobacterium tuberculosis; assay: Inhibition of Mycobacterium tuberculosis fatty acid synthase 1 expressed in Mycobacterium smegmatis mc2 2700 assessed as [2-14C]]malonyl-CoA incorporation into fatty acid at 6000 uM
[4] = test system: Mycobacterium tuberculosis; assay: Inhibition of Mycobacterium tuberculosis fatty acid synthase 1 expressed in Mycobacterium smegmatis mc2 2700 assessed as NADPH oxidation by spectrophotometry
Method in brief: (§1)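 Purified Mtb FASI (from M. smegmatis Δfas1 attB::Mtb fas1, ammonium sulfate, DE52, gel filtration), 1–3 μg in 1 ml: 50 μM acetyl-CoA, 40 μM malonyl-CoA, 100 μM NADPH, 5 mM DTT, 400 mM potassium phosphate pH 7.4; inhibitor in DMSO (≤0.05 ml/ml). Linear A340 decrease over 10 min at 37°C; IC50 from Dixon plot x-intercept at 100 μM NADPH.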

[5] = Inhibition of Mycobacterium tuberculosis fatty acid synthase 1 expressed in Mycobacterium smegmatis mc2 2700 assessed as NADPH oxidation at 100 uM of NADPH by spectrophotometry; method in brief: as §1
[6] = test system: Mycobacterium tuberculosis; assay: Inhibition of Mycobacterium tuberculosis fatty acid synthase 1 expressed in Mycobacterium smegmatis mc2 2700 assessed as NADPH oxidation upto 100 mM by spectrophotometry
Method in brief: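 NADPH oxidation by purified Mtb FASI (1–3 μg/ml), 50 μM acetyl-CoA, 40 μM malonyl-CoA, 100 μM NADPH, 5 mM DTT, 400 mM potassium phosphate pH 7.4, 37°C, A340 decrease over 10 min; inhibitor added from DMSO at up to 100 mM, percent inhibition read.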

Work on `NC(=O)c1cnccn1` [PYRAZINAMIDE] yielded an IC50 [1] of 8930 µM, a Ki [1] of 2570 µM and an inhibition [2] of 6%. The inhibition [3] was 37%, the Activity [4] was “Dose-dependent effect” and the IC50 [5] was 8930 µM.

Compound `CC(C)(C)OC(=O)c1cnc(Cl)cn1` has an IC50 [5] of 15.1 µM.

For `CCCOC(=O)c1cnc(F)cn1`, the inhibition [3] was 66% and the IC50 [5] was 1.5 µM.

Work on `NC(=O)c1ccccc1` yielded an inhibition [6] of 15%.

Compound `NC(=O)c1cnc(Cl)cn1` has an IC50 [1] of 151 µM, a Ki [1] of 55 µM and an inhibition [2] of 39%. The Activity [4] was “Dose-dependent effect” and the IC50 [5] was 15.1 µM.

`CC(C)(C)OC(=O)c1cnccn1` showed an IC50 [5] of 1360 µM.

For `CC(C)(C)OC(=O)c1cnc(F)cn1`, the IC50 [5] was 4.3 µM.

In the case of `CC(C)(C)NC(=O)c1cnc(Cl)cn1`, the IC50 [5] is reported as 8.7 µM.

In the case of `CCCOC(=O)c1cnc(Cl)cn1`, the inhibition [3] is reported as 66% and the IC50 [5] is reported as 5.9 µM.

`CCCNC(=O)c1cnc(Cl)cn1` showed an inhibition [2] of 6%, an inhibition [3] of 37% and an IC50 [5] of 8.1 µM.

For `C/C=C/C/C=C/CCC(=O)[C@H]1O[C@H]1C(N)=O`, the Activity [2] was “inactive” and the inhibition [3] was 62%.

`CCCOC(=O)c1cnccn1` showed an inhibition [2] of 6%, an inhibition [3] of 37% and an IC50 [5] of 1720 µM.

For `CC[C@@H](CO)NCCN[C@@H](CC)CO`, the Activity [3] was “inactive”.

For `O=C(O)c1cnccn1`, the inhibition [2] was 6%, the inhibition [3] was 37% and the Activity [4] was “Dose-dependent effect”.

Source: ChEMBL document CHEMBL1157363, “Inhibition of isolated Mycobacterium tuberculosis fatty acid synthase I by pyrazinamide analogs” (Antimicrob Agents Chemother, 2007)
